From ChEMBL document CHEMBL1158769, “Macrophage activating effects of new alkamides from the roots of Echinacea species” (J Nat Prod, 2005)
In brackets after ≈: the same amount, converted by molar mass.

Experiments:
[1] = Toxicity in mouse RAW264.7 cells by MTT assay; type: cell-based; settings: read-out: TD50 (the source's name)
How it was run: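 RAW 264.7 cells exposed to a range of alkamide concentrations for 24 h, or for 4 h followed by 24 h in fresh medium. Cells washed, labeled with MTT for 4 h, lysed in DMSO, formazan read at A540. Viability = Exp-OD/Control-OD × 100%, with control at the same cell number.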

RAW264.7 = experiment: Inhibition of LPS-stimulated NO production in mouse RAW264.7 cells; type: functional; settings: read-out: ID50 (the source's name)
How it was run: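 In some runs the compound medium was removed and the cells washed before LPS. Supernatant nitrite measured by Griess reagent at A550. Relative NO = (Exp-OD − Control-OD)/(LPS-OD − Control-OD) × 100%.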

Row | IC50 (RAW264.7) [µg/mL] | SMILES | CC50 [1] [µg/mL]
1 | 6 (≈ 23.9 µM) | CCCCCCC/C=C/C=C/C(=O)NCC(C)C | 12.5 (≈ 49.7 µM)
2 | 6 (≈ 24.3 µM) | C/C=C/C=C\CC/C=C/C=C/C(=O)NCC(C)C | 50 (≈ 202 µM)
3 | 6 (≈ 24.3 µM) | C/C=C\C=C/CC/C=C/C=C/C(=O)NCC(C)C | 50 (≈ 202 µM)
